Reference: ChEMBL document CHEMBL1759994, “The discovery and synthesis of potent zwitterionic inhibitors of renin” (Bioorg Med Chem Lett, 2011)

Assays:
[1] = AUC (0 to 24 hrs) in Sprague-Dawley rat at 20 mg/kg, po as 0.5% methocel suspension; assay type: ADME, organism-based; parameters: time < 24 hr, dose 20 mg/kg, route oral; conditions: plasma
[2] = system: Liver; assay: Metabolic stability in human liver S9 fraction assessed as conversion to (1R,2R)-2-((3-(((3R,4S)-N-cyclopropyl-4-(4-(2-(2,6-dichloro-4-methylphenoxy)ethoxy)phenyl)piperidine-3-carboxamido)methyl)-5-(3-methoxypropyl)phenoxy)methyl)cyclopropanecarboxylic acid after 20 mins; assay type: ADME, subcellular; conditions: s9, 20 min
Outline: (§1)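 Prodrugs were incubated for 20 min in rat or human whole blood, or in rat or human liver S9 fraction (n = 2). The read-out was % conversion to the parent carboxylic acid.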

[3] = system: Liver; assay: Metabolic stability in Sprague-Dawley rat liver S9 fraction assessed as conversion to (1R,2R)-2-((3-(((3R,4S)-N-cyclopropyl-4-(4-(2-(2,6-dichloro-4-methylphenoxy)ethoxy)phenyl)piperidine-3-carboxamido)methyl)-5-(3-methoxypropyl)phenoxy)methyl)cyclopropanecarboxylic acid after 20 mins; assay type: ADME, subcellular; conditions: s9, 20 min; outline: as §1
[4] = system: Blood; assay: Metabolic stability in human whole blood assessed as conversion to (1R,2R)-2-((3-(((3R,4S)-N-cyclopropyl-4-(4-(2-(2,6-dichloro-4-methylphenoxy)ethoxy)phenyl)piperidine-3-carboxamido)methyl)-5-(3-methoxypropyl)phenoxy)methyl)cyclopropanecarboxylic acid after 20 mins; assay type: ADME, tissue-based; outline: as §1
[5] = system: Blood; assay: Metabolic stability in Sprague-Dawley rat whole blood assessed as conversion to (1R,2R)-2-((3-(((3R,4S)-N-cyclopropyl-4-(4-(2-(2,6-dichloro-4-methylphenoxy)ethoxy)phenyl)piperidine-3-carboxamido)methyl)-5-(3-methoxypropyl)phenoxy)methyl)cyclopropanecarboxylic acid after 20 mins; assay type: ADME, tissue-based; outline: as §1
[6] = target: Voltage-gated inwardly rectifying potassium channel KCNH2 (Homo sapiens, UniProt Q12809); assay: Binding affinity to human ERG
Voltage-gated inwardly rectifying potassium channel KCNH2, sequence (Q12809 whole entry): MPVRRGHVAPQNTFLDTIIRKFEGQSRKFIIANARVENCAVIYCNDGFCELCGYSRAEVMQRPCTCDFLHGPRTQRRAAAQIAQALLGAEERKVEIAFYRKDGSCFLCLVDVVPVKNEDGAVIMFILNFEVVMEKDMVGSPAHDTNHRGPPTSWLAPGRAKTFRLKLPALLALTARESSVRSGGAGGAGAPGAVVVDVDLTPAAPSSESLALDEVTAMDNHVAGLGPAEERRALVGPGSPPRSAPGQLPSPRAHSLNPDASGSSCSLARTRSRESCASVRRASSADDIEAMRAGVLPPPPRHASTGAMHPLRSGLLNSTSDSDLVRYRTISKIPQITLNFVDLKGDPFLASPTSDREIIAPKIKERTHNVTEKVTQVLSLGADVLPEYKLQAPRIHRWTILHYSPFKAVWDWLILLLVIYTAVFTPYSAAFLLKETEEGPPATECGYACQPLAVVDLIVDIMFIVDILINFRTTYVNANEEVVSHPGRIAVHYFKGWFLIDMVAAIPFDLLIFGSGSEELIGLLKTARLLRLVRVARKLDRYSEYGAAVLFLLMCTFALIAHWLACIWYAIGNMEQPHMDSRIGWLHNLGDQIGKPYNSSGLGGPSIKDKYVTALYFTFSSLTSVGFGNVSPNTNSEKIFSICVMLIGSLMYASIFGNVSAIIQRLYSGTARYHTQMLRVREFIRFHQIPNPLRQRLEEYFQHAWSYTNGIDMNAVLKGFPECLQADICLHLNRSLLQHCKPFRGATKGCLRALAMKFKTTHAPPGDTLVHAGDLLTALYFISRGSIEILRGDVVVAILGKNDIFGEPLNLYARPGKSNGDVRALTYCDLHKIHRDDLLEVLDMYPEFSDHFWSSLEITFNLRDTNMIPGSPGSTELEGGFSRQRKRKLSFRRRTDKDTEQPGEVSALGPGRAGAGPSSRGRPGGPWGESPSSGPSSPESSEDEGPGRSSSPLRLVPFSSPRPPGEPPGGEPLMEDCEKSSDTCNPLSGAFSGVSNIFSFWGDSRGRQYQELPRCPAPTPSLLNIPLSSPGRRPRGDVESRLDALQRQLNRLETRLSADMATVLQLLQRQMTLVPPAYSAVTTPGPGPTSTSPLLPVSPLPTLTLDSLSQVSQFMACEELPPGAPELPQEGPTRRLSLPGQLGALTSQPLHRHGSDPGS

[7] = target: T1, Cytochrome P450 3A4 (Homo sapiens, UniProt P08684); assay: Inhibition of human CYP3A4 in human liver microsomes assessed as formation of 6beta-hydroxy-testosterone using testosterone as substrate by high throughput mass spectrometry preincubated for 30 mins in presence of NADPH; assay type: ADME, Microsome
T1 sequence (P08684 whole entry): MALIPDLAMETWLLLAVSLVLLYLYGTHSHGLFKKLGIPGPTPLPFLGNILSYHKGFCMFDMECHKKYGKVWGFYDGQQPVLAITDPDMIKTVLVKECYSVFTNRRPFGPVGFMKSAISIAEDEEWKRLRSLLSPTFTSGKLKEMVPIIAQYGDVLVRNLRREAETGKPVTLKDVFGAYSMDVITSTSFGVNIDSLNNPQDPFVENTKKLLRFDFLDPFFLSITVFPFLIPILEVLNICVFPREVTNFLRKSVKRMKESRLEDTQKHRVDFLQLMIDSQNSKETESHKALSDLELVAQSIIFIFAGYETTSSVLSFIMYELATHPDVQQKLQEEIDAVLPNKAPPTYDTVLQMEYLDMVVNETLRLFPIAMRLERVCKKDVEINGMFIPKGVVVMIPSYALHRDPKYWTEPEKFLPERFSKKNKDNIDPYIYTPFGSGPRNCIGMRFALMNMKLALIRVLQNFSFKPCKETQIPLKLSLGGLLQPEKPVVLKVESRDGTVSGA

[8] = AUC (0 to 24 hrs) in Sprague-Dawley rat at 30 mg/kg, po as 0.5% methocel suspension; assay type: ADME, organism-based; parameters: time < 24 hr, dose 30 mg/kg, route oral; conditions: plasma
[9] = Clearance in Sprague-Dawley rat at 30 mg/kg, po in 0.5% methocel and 3 to 5 mg/kg, iv in 60% PEG 200; conditions: in vivo
[10] = Oral bioavailability in Sprague-Dawley rat at 30 mg/kg as 0.5% methocel suspension; assay type: ADME, organism-based; conditions: in vivo
[11] = target: T2, Renin (Homo sapiens, UniProt P00797); assay: Inhibition of human recombinant renin in PBS buffer using tetradecapeptide at pH 7.4
T2 sequence (P00797 whole entry): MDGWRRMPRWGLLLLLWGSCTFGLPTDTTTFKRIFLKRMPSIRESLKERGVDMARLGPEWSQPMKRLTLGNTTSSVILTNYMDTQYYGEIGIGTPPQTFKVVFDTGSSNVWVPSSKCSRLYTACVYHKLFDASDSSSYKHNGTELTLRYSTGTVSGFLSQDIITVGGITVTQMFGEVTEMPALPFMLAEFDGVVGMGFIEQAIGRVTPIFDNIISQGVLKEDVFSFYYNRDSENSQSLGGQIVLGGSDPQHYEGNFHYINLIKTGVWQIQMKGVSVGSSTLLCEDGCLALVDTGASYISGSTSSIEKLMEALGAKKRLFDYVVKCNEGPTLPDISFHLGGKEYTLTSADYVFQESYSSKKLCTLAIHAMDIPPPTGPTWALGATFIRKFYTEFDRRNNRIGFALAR

[12] = target: T1, Cytochrome P450 3A4; assay: Inhibition of human CYP3A4 in human liver microsomes assessed as formation of 6beta-hydroxy-testosterone using testosterone as substrate by high throughput mass spectrometry in absence of NADPH; assay type: ADME, Microsome
[13] = target: T2, Renin; assay: Inhibition of human recombinant renin in human citreated-plasma

SMILES | AUC(0-t) at 24 h [1] [µM·h] | Activity [2] [%] | Activity [3] [%] | Activity [4] [%] | Activity [5] [%] | Ki [6] [nM] | IC50 [7] [nM] | AUC(0-t) at 24 h [8] [µM·h] | clearance [9] [mL/min/kg] | bioavailability [10] [%] | IC50 [11] [nM] | IC50 [12] [nM] | IC50 [13] [nM]
COCCCc1cc(CN(C(=O)[C@H]2CN(C(=O)OCc3oc(=O)oc3C)CC[C@@H]2c2ccc(OCCOc3c(Cl)cc(C)cc3Cl)cc2)C2CC2)cc(OC[C@H]2C[C@@H]2C(=O)O)c1 | 0.2 | 99 | 98 | 11 | 93 | 3700 | – | – | – | – | – | – | –
COCCCc1cc(CN(C(=O)[C@H]2CNCC[C@@H]2c2ccc(OCCOc3c(Cl)cc(C)cc3Cl)cc2)C2CC2)cc(OCC2(CC(=O)O)CC2)c1 | – | – | – | – | – | 1000 | > 50000 | 0.2 | 49 | 2 | 0.04 | > 50000 | –
COCCCc1cc(CN(C(=O)[C@H]2CNCC[C@@H]2c2ccc(OCCOc3c(Cl)cc(C)cc3Cl)cc2)C2CC2)cc(OCC(C)(C)C(=O)O)c1 | – | – | – | – | – | 600 | > 50000 | 1.1 | 44 | 9 | 0.06 | > 50000 | 29.6
COCCCc1cc(CN(C(=O)[C@H]2CNCC[C@@H]2c2ccc(OCCOc3c(Cl)cc(C)cc3Cl)cc2)C2CC2)cc(OCCC(C)(C)C(=O)O)c1 | – | – | – | – | – | 400 | > 50000 | 2.1 | 43 | 13 | 0.02 | > 50000 | 9
COCCCc1cc(CN(C(=O)[C@H]2CNCC[C@@H]2c2ccc(OCCOc3c(Cl)cc(C)cc3Cl)cc2)C2CC2)cc(OCCCC(C)(C)C(=O)O)c1 | – | – | – | – | – | 200 | > 50000 | 16 | 9.7 | 22 | 0.01 | > 50000 | 6.1
CCC(CC)(CCOc1cc(CCCOC)cc(CN(C(=O)[C@H]2CNCC[C@@H]2c2ccc(OCCOc3c(Cl)cc(C)cc3Cl)cc2)C2CC2)c1)C(=O)O | – | – | – | – | – | 400 | > 50000 | 6.1 | 29 | 26 | – | > 50000 | –
COCCCc1cc(CN(C(=O)[C@H]2CNCC[C@@H]2c2ccc(OCCOc3c(Cl)cc(C)cc3Cl)cc2)C2CC2)cc(OCCC2(C(=O)O)CCCC2)c1 | – | – | – | – | – | 500 | > 50000 | 3.3 | 27 | 15 | 0.01 | > 50000 | 12.4
COCCCc1cc(CN(C(=O)[C@H]2CNCC[C@@H]2c2ccc(OCCOc3c(Cl)cc(C)cc3Cl)cc2)C2CC2)cc(OCC[C@](C)(OC)C(=O)O)c1 | – | – | – | – | – | 2300 | > 50000 | 1.2 | 23 | 3 | 0.06 | > 50000 | 2.1
COCCCc1cc(CN(C(=O)[C@H]2CNCC[C@@H]2c2ccc(OCCOc3c(Cl)cc(C)cc3Cl)cc2)C2CC2)cc(OC[C@H]2C[C@@H]2C(=O)NS(C)(=O)=O)c1 | – | – | – | – | – | 500 | > 50000 | – | 26 | 0 | 0.01 | > 50000 | 2.1
COCCCc1cc(CN(C(=O)[C@H]2CNCC[C@@H]2c2ccc(OCCOc3c(Cl)cc(C)cc3Cl)cc2)C2CC2)cc(OCC2(Cc3nn[nH]n3)CC2)c1 | – | – | – | – | – | 500 | > 50000 | – | 46 | 0 | – | > 50000 | 5.3
